Test results as given in PubChem BioAssay AID720543 (The Scripps Research Institute Molecular Screening Center, 2013).
About 2,000 (0.54%) of roughly 370,000 compounds were called active. The full list was thinned out, with actives kept by preference. A number with no mark means an inactive call.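 The calls were made as follows: active = inhibition exceeding the mean over every tested compound plus 3 SD (cut at about 30% in these data); inactive = the rest.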

These molecules were tested against (Lyso)-N-acylphosphatidylethanolamine lipase (Mus musculus) (UniProt Q8VD66) (assay: ABHD4 inhibitors, primary screen, biochemical, fluorescence polarization, mouse (AID 720543;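 also: 0% = plate median of compound wells and 100% = S159A mutant with DMSO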)). Details: purified mABHD4, FP-Rh probe fluorescence polarization; at 8.92 µM; active compounds read high.
Chain of (Lyso)-N-acylphosphatidylethanolamine lipase (Mus musculus) (Q8VD66 whole entry, looked up): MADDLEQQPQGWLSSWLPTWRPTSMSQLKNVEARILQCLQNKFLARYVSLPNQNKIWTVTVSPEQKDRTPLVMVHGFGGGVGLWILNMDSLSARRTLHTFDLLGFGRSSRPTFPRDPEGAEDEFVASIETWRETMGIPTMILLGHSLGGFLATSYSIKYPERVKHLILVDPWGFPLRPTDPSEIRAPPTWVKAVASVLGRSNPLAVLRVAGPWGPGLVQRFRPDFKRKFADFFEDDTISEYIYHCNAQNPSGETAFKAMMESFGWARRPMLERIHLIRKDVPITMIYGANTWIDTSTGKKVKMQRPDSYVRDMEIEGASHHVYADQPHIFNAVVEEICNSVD
Procedure, shortened: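 Assay system: mABHD4 protein; medium: HEPES pH 7.0, NaCl, Pluronic buffer; dosing: 8.92 µM, single dose; schedule: 45 min + 60 min at 25 °C; signal: FP readout, ex 525 nm / em 598 nm; read-out: normalized percent inhibition of probe labeling; repeats: single replicate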
`CC(C)CNC(=O)OCc1cn(Cc2ccc(F)cc2)nn1` gave an inhibition of -1.25%. For `CN1C[C@]2(C=C3CCCCC3n3c(=O)n(-c4ccccc4)c(=O)n32)N=C1NC(=O)c1ccccc1` (some centres not stated), the inhibition was 0.57%. In the case of `c1ccc(CNCc2ccc(CNCc3ccccc3)cc2)cc1`, the inhibition is reported as 5.37%. For `COC(=O)c1oc2ccc(Br)cc2c1NC(C)=O`, the inhibition was 40.3% (active). With `CCOC(=O)Cn1c2c(n(-c3ccc(F)cc3)c1=O)C=C(c1ccccc1)[C@@H](C)C(C(=O)N(C)C1CCCCC1)=C2` the inhibition was 34.2% (active). In the case of `CC(C)C(=O)N1c2ccccc2NC2=C(C(=O)CCC2)C1c1ccc(N(C)C)cc1` (configuration not stated), the inhibition is reported as 7.43%. Work on `CC(Oc1ccc(Cl)cc1)c1ccnn1S(C)(=O)=O` (configuration not stated) yielded an inhibition of 1.1%. For `O=[N+]([O-])c1cc(S(=O)(=O)Nc2cccc(Cl)c2)ccc1N=Nc1c(O)[nH]c2ccccc12`, the inhibition was 7.74%. `Cc1cccc(C)c1NC(=O)CS(=O)CC(=O)N1CCN(c2ccccc2)CC1` (configuration not stated) showed an inhibition of -7.61%. Work on `FC(F)(F)c1cccc(NC(=S)OC2CCC23CCC(c2ccccc2)CC3)c1` (configuration not stated) yielded an inhibition of -21.8%. `CC1(C)CC(=O)C(C2c3ccccc3S(=O)(=O)c3ccccc32)C(=O)C1` showed an inhibition of 0.77%. `CCC(=O)c1c(CC)c2n3c1=CC[C@H]3CC(Br)C=2` (some centres not stated) was tested, and the inhibition was 3.54%. With `O=C(N1CCOCC1)N1CC[C@H]2[C@H](CCCN2Cc2ccc(F)cc2)C1` the inhibition was 4.72%. `Cc1cc(NS(=O)(=O)c2ccc(NC(=O)CSc3nnc(-c4ccc(C(C)(C)C)cc4)n3Cc3ccco3)cc2)nc(C)n1` showed an inhibition of -7.09%. `c1coc(CCNc2ncnc3ccc(-c4ccc5c(c4)OCO5)cc23)c1` showed an inhibition of -22.8%. In the case of `O=C1C=CC(=O)N1c1ccc(N2CCCCC2)cc1`, the inhibition is reported as 40.5% (active). In the case of `Cc1ccc(S(=O)(=O)/N=C2\C=C(NS(=O)(=O)c3ccc(C)cc3)C(=O)c3ccccc32)cc1`, the inhibition is reported as 40.1% (active). For `Cc1ccc(S(=O)(=O)/N=S(\C)C(C)C)cc1` (configuration not stated), the inhibition was -2.12%. `COCCOC(=O)c1sc(=S)n(CCOC)c1N` was tested, and the inhibition was 52.1% (active). `COC(=O)[C@]12C[C@H](CC(=O)NCc3ccccc3)C(=O)N(CCc3ccc(OC)c(OC)c3)C1=C[C@H](C(C)(C)C)O[C@@H]2C` was tested, and the inhibition was 4.6%. In the case of `COC(=O)c1[nH]c2ccc(Br)cc2c1NC(=O)Oc1ccccc1`, the inhibition is reported as -1.15%. Work on `CC(C)C(C#CC1CC1)N(Cc1ccc2c(c1)OCO2)C(N)=NC(=O)/C=C/c1cccc(C(F)(F)F)c1` (configuration not stated) yielded an inhibition of 4.25%. In the case of `COc1ccc2nc(Nc3nc4ccc(NC(C)=O)cc4s3)sc2c1`, the inhibition is reported as 37.7% (active). `[O-][n+]1ccc(OCc2ccccc2)cc1` was tested, and the inhibition was 1.3%. `CN(C)CC(=O)N[C@@H]1C[C@@H]2O[C@H](CO)CC[C@@H]2O[C@@H]1CCc1ccc(C#Cc2ccccc2)cc1` gave an inhibition of 3.38%. With `Cc1cccc(-n2cnc(C(=O)NNC(=S)Nc3ccccc3)c2)n1` the inhibition was 43.3% (active). For `CC(=O)Nc1ccc(OC[C@@H](O)CN2CCC(C(O)(c3ccccc3)c3ccccc3)CC2)cc1`, the inhibition was -3.77%. In the case of `Clc1ccc(C2=CSC3=Nc4cccc5cccc(c45)N23)cc1`, the inhibition is reported as 38.4% (active). `O=S(=O)([N-]c1nc2ccccc2nc1-[n+]1ccc(Cc2ccccc2)cc1)c1ccc(Br)s1` was tested, and the inhibition was 7.29%. `COc1ccccc1-c1sc2ccccc2c1-c1ccc(Br)nc1` showed an inhibition of -9.92%. In the case of `Cc1cccc(N2CCN(c3ccc(NC(=O)/C=C\C(=O)O)cc3)CC2)c1`, the inhibition is reported as 38.7% (active). `COCc1cccc(-c2csc(C(O)c3ccc(F)cc3)n2)c1` (configuration not stated) showed an inhibition of -6.65%. With `CCCOc1cccc(C(=O)Nc2nnn(CCC)n2)c1` the inhibition was 7.16%. `Cn1c(SCC(=O)N2CCOCC2)nnc1-c1ccc(NC(=O)c2ccccc2F)cc1` showed an inhibition of 1.97%. For `Nc1[nH]c(C(=O)c2ccccc2)c(-c2ccc(Cl)cc2Cl)c1C(=O)c1ccccc1`, the inhibition was -1.34%. For `COc1ccc(C(=O)NC(=S)N2CCCCC2c2cccnc2)cc1OC` (configuration not stated), the inhibition was -3.67%. Work on `CCOC(=O)C1CCN(C(=O)c2oc3ccc(S(=O)(=O)N4CCCCCC4)cc3c2C)CC1` yielded an inhibition of 6.37%. `CCn1c(SCC(=O)Nc2cccc(F)c2)nnc1-c1cc2cc(Br)ccc2o1` was tested, and the inhibition was -4.13%. `COC(=O)[C@@]12CCCCC=C1N(CCc1ccc(Cl)cc1)C(=O)[C@H]2CC(=O)NCc1ccc(OC)c(OC)c1` showed an inhibition of -1.49%. With `COc1ccc(C)cc1NC(=O)c1[nH]c(C)c(C(C)=O)c1C` the inhibition was -2.22%. With `CCOc1ccc2nc(Nc3nc4ccc(NC(C)=O)cc4s3)sc2c1` the inhibition was 35.1% (active). `CCOc1ccc(Br)cc1CSC(=N)N` showed an inhibition of 4.65%. In the case of `COc1cccc2c(C)c(C(=O)O)[nH]c12`, the inhibition is reported as 35.9% (active). `C[C@@H](NC(=O)OC(C)(C)C)c1nnc(S(=O)(=O)Cc2ccccc2)o1` gave an inhibition of 11.2%. Work on `COC(=O)c1ccc(CN(c2ccccc2OC)S(=O)(=O)c2cccs2)o1` yielded an inhibition of 4.33%. `Cc1ccccc1N1CCN(Cc2nc(Cc3ccccc3F)no2)CC1` showed an inhibition of -7.9%. For `O=C1[C@@H](c2ccccc2)[C@@H](c2ccccc2)N1c1ccccc1`, the inhibition was -3.86%. `COC(=O)c1ccc(COc2cc([N+](=O)[O-])cc3cccnc23)cc1` was tested, and the inhibition was 6.05%. `O=C(NC(=S)Nc1ccc(Cl)c(C(=O)O)c1)c1cncc(Br)c1` gave an inhibition of -0.66%. `O=C(NCCCc1ccccc1)[C@H](Cc1ccccc1)NC1(C(=O)NCCc2c[nH]c3ccccc23)CCC1` was tested, and the inhibition was -14.2%. `COc1ccc(C#CCNCc2ccc(OC)cc2OC)cc1` showed an inhibition of -4.3%. `Cc1ccc(S(=O)(=O)N2CCC(C(=O)N[C@@H](C)C(=O)NCc3ccco3)CC2)cc1` was tested, and the inhibition was -2.84%. Work on `O=C(C1CCN(S(=O)(=O)c2ccc(Br)s2)CC1)N1CCN(c2ccccc2)CC1` yielded an inhibition of 1.42%. `COCCCNC(=O)C[C@H]1C[C@@]2(C(=O)OC)C(=C[C@H](C(C)(C)C)O[C@@H]2C)N(Cc2ccc3c(c2)OCO3)C1=O` gave an inhibition of 1.21%. `COc1cccc(/C=N/Nc2ccc(S(=O)(=O)Nc3ccccc3C(=O)O)cc2[N+](=O)[O-])c1O` was tested, and the inhibition was 70.3% (active). `Cc1nc2ccc(C(=O)N3CCN(C(=O)C(C)(C)C)CC3)cc2n1C1CCCC1` gave an inhibition of -2.14%. `C/C(=N\NC(=O)c1ccc(C)cc1)C1C(=O)c2ccccc2C1=O` was tested, and the inhibition was 32.6% (active).
